# From PubChem BioAssay
# XBP1 UPR activ: adaptive UPR (XBP1) activation | CHO-XBP1 luciferase reporter, IRE1-XBP1 UPR activation, luminescence; percent of tunicamycin response, DMSO as zero | activation, % at 20 µM | actives 0.33% (n = 330,000) | AID 463104;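 active = versus positive control, 20 µM dose yields 30% or more activation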
#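 Material: IRE1-XBP1 luciferase reporter CHO line / Quantity: one thousand reporter cells per well / Buffer or medium: F12 with 10% serum / Compound: 20 µM single concentration, DMSO 1% / Times: 6 h treatment, 37 °C / Detection: Steady-Glo luciferase glow luminescence, 10 min after reagent addition / Benchmarks: tunicamycin high, DMSO low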
# tim23-1 inh: growth inhibitors of tim23-1 mutant yeast | S. cerevisiae tim23-1 growth, BacTiter-Glo luminescence, 24 h | inhibition, % at 20 µM | actives 1.3% (n = 330,000) | AID 463212;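 active = growth inhibition of the mutant yeast at or above 50%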;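 also: temperature-sensitive mutant grown at 25 °C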
# UPR CHOP act: activators of apoptotic arm of unfolded protein response (CHOP) | CHO-CHOP luciferase reporter, UPR activation, luminescence; percent of tunicamycin response over DMSO baseline | activation, % at 10 µM | actives 0.34% (n = 330,000);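 active = at 10 µM dose, activation of 40% or more, normalized to positive control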
#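 Assay system: CHO-CHOP cells, stable luciferase reporter of PERK-eIF2a-CHOP signalling / Buffer or medium: F12 plus 10% serum / Compound dosing: one dose, 10 µM in 0.5% DMSO / Times: 6 h compound treatment, 37 °C / Technique: luciferase luminescence / Read-out: % reporter activation, DMSO baseline versus tunicamycin full activation / Benchmarks: tunicamycin and DMSO controls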
# TIM10 inh: TIM10 yeast growth inhibition; S. cerevisiae TIM10 strain growth, BacTiter-Glo luminescence, 24 h; actives 1.4% (n = 330,000); inhibition, % at 10 µM; AID 463195;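 active = inhibition of 40% or more at the single tested concentration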;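 also: wild-type TIM10 isogenic control strain grown at permissive 25 °C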
# tim10-1 inh: growth inhibitors of tim10-1 mutant yeast; S. cerevisiae tim10-1 ts strain growth, BacTiter-Glo, 24 h; inhibition, % at 20 µM; actives 2.2% (n = 330,000);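 active = inhibition of at least 40%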;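 also: mutant grown at 25 °C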
# tim23-1 confirm: confirmation of tim23-1 mutant yeast growth inhibitors | shares compounds with tim23-1 inh | S. cerevisiae tim23-1 growth, BacTiter-Glo luminescence, 24 h | inhibition, % at 20 µM | actives 83% (n = 4,400) | AID 463218;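 active = inhibition above about 39% in either of two replicate wells at 20 µM, limit read from the data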;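 also: temperature-sensitive tim23-1 mutant grown at 25 °C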
# Numbers stand for hits; n = inactive; x = no result shown. This is a sample that favours compounds with a hit; in the whole collection about 3.9% have one here.
SMILES,XBP1 UPR activ,tim23-1 inh,UPR CHOP act,TIM10 inh,tim10-1 inh,tim23-1 confirm
Cc1cccc(C2=NN(c3ccccc3)[C@H](CO)[C@H]2c2ccc(F)cc2)c1,n,51,n,n,n,n
CCCCCCN(C(=O)CCl)c1ccccc1,n,n,n,n,n,x
Clc1ccc(-c2cn3cccnc3n2)cc1Cl,n,54,n,n,n,n
O=C(OCc1c(-c2ccccc2)ncc2ccccc12)c1ccco1,n,55,n,n,n,n
CCCCC(=O)NC(c1ccc(C(C)C)cc1)c1ccc2cccnc2c1O (centres undefined),n,58,n,n,n,59
COC(=O)C1CCN(C(=O)c2cc(-c3ccc(Cl)s3)nc3ccccc23)CC1,n,52,n,n,n,52
CCN1CCN(C(=O)c2cc(-c3ccc(Cl)s3)nc3ccccc23)CC1,n,n,n,n,n,x
COC(=O)c1c(NS(=O)(=O)Cc2ccccc2)sc2c1CCCC2,n,58,n,n,n,52
O=C(COC(=O)c1ccc(Br)o1)Nc1ccc(S(=O)(=O)N2CCCC2)cc1,n,n,n,n,n,x
Cc1ccc(SCC(=O)N/N=C/c2ccco2)cc1,n,n,n,n,n,x
COc1ccc2ccc(O)c(CN(C)CC(=O)Nc3ccccc3C(F)(F)F)c2c1,n,n,n,n,n,x
Nc1nc(-c2cc(Cl)cc(Cl)c2OC(F)F)cs1,n,61,n,n,n,52
COc1cc2cc(Oc3ccc4ccc(=O)oc4c3)c(=O)oc2cc1OC(C)=O,n,n,n,n,n,x
COc1ccc2c(c1)-c1nc(NC(=O)c3cccs3)sc1CC2,n,53,n,n,n,48
COc1ccc(-c2nc(-c3cccc(C)c3)nc(N3CCN(C)CC3)c2C#N)cc1,n,59,n,n,n,44
COc1ccc(C2CC(O)(c3ccccc3)Oc3cc(OC)cc(OC)c32)cc1 (centres undefined),n,n,n,n,n,x
C=CCn1c(-c2cccc(OC)c2OC)n[nH]c1=S,n,n,n,n,n,x
Cc1ccc(-n2c(C)cc3c2CC(C)(C)CC3=O)cc1C,n,n,n,n,n,x
COC(=O)c1c(C)cc(O)c(C=O)c1O,n,56,n,n,n,45
Cc1csc2nc(O)c(C(=O)NC3CCCCC3C)c(=O)n12 (centres undefined),n,67,n,n,n,44
C=CCNC(=O)NC(=O)COC(=O)/C=C/c1cccc([N+](=O)[O-])c1,n,n,n,n,n,x
CCCCCOc1ccc(C(=O)NCC2(c3ccccc3)CCOCC2)cc1,n,51,n,n,n,46
Cc1cccc(NC(=O)c2ccc3c(c2)OCCO3)c1,n,n,n,n,n,x
COc1cc(/C=C2\OC(=O)c3c(OC)cccc32)ccc1O,n,53,n,n,n,48
CCCCn1c(N)c(N(Cc2ccccc2OC)C(=O)c2cc(=O)[nH]c3ccccc23)c(=O)[nH]c1=O,n,n,n,n,n,x
SMILES,XBP1 UPR activ,tim23-1 inh,UPR CHOP act,TIM10 inh,tim10-1 inh,tim23-1 confirm
CCn1c(Cn2nnc(-c3ccccc3)n2)nnc1SCc1ccc(Cl)c(Cl)c1,n,53,n,n,n,45
COc1ccc(C(=O)NC2CC2)cc1OC1CCN(Cc2ccc(F)c(F)c2)CC1,n,n,n,n,n,x
Cc1nc(-c2ccc(NC(=O)c3ccccc3)cc2)cs1,n,54,n,n,n,53
O=C(NCC1CCCO1)c1ccc(Cl)c(S(=O)(=O)N2CCCCC2)c1 (centres undefined),n,n,n,n,n,x
O=C(Nc1ccc(F)cc1)C1CC2CCC1C2 (centres undefined),n,n,n,n,n,x
O=S(=O)(Nc1ccc(-c2csc(-c3ccccc3)n2)cc1)c1ccccc1,n,50,n,n,n,n
O=C(N/N=C/c1cc(Br)cs1)c1c[nH]c2ccccc12,n,60,n,n,n,71
CCCCCC(=O)N1CCCC(c2nc(-c3ccc(OC)cc3)no2)C1 (centres undefined),n,n,n,n,n,x
COc1c(Br)cc(/C=N/n2c(-c3ccccc3)n[nH]c2=S)c(O)c1Br,n,62,n,n,n,60
C=C(C)C(O)Cc1c(OC)ccc(C(=O)/C=C/c2ccc(O)cc2)c1O (centres undefined),n,54,n,n,n,42
COc1ccccc1OCC(=O)N/N=C/c1c(O)ccc2ccccc12,n,59,n,n,n,55
CC(=O)c1c(C)[nH]c(C(=O)NCc2ccccc2Cl)c1C,n,n,n,n,n,x
O=C(CC(=O)Nc1ccccn1)Nc1ccccn1,n,n,n,n,n,x
Cc1ccc2c(c1)sc(=NC(=O)C1CC1)n2C,n,n,n,n,n,x
CNc1c(NS(=O)(=O)c2ccc(CC(C)C)cc2)c(=O)oc2ccccc12,n,n,n,n,n,x
COc1cc(SC)ccc1C(=O)Nc1ccc2c(c1)CCC2,n,51,n,n,n,39
CN1CCN(c2ccc(Cl)cc2NC(=O)CCN2C(=O)c3ccccc3C2=O)CC1,n,n,n,n,n,x
Cc1cccc(OCC(=O)N(Cc2ccco2)c2c(N)n(Cc3ccccc3)c(=O)[nH]c2=O)c1,n,51,n,n,n,n
COc1ccc(C2CC(O)(c3ccccc3)Oc3c(C)ccc(C)c32)cc1 (centres undefined),n,53,n,n,n,55
O=C1/C(=C/c2cccc(Br)c2)SC(=S)N1/N=C/c1cc([N+](=O)[O-])ccc1O,n,82,n,n,n,n
CC(=O)n1cc(N(C(=O)CCl)c2ccc(C)cc2)c2ccccc21,n,69,n,n,n,n
CCCCOc1ccc(-c2cn3ccccc3n2)cc1[N+](=O)[O-],n,n,n,n,n,x
COc1ccc(C)cc1NC(=O)c1nn(-c2ccccc2)cc1OC,n,55,n,n,n,68
CCN(CC)c1ccc(S(=O)(=O)N2CCOCC2)cc1NC(=O)COC(=O)c1cccnc1SC,n,n,n,n,n,x
Cc1ccc(Nc2nc(-c3cccnc3)nc3ccccc23)cc1,n,56,n,n,n,56
SMILES,XBP1 UPR activ,tim23-1 inh,UPR CHOP act,TIM10 inh,tim10-1 inh,tim23-1 confirm
O=C1CS(=O)(=O)N(Cc2ccc(F)cc2)c2ccccc21,n,53,n,n,n,47
CCCCC(=O)NC(c1ccccc1Cl)c1ccc2cccnc2c1O (centres undefined),n,53,n,n,n,49
O=C(NCC1CCCO1)C(c1ccc(N2CCOCC2)cc1)N(C(=O)Cn1nnc2ccccc21)c1ccccc1F (centres undefined),n,n,n,n,n,x
CCN(CC)c1ccc(C(=O)N/N=C/c2ccccc2OC(F)F)cc1,n,56,n,n,n,66
CCCc1nc2sc3ccccc3c(=O)c2c(=O)n1Cc1ccc(OC)cc1,n,52,n,n,n,45
CCCCCCCCCCCCCCCC(O)C(N)CO (centres undefined),n,52,n,n,n,44
